Reference: ChEMBL document CHEMBL1157589, “Antifungal 3,5-disubstituted furanones: From 5-acyloxymethyl to 5-alkylidene derivatives” (Bioorg Med Chem, 2010)
Converted amounts (≈) assume the structure as drawn. The source made the active and inactive calls. No cut-off for these calls is given here.

Key:
Assay type in all cases: functional
Clavispora lusitaniae [1] = experiment: Antifungal activity against Candida lusitaniae 2446/I after 48 hrs by microdilution method
How it was run: (§1)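 Yeasts held on Sabouraud dextrose agar. MIC by NCCLS M27-A broth microdilution in RPMI 1640 with L-glutamine, buffered with 0.165 M MOPS to pH 7.0. Compounds in DMSO (≤2% final), twofold dilutions 500–0.48. Final inoculum 5 × 10³ ± 0.2 cfu mL⁻¹. Incubated at 35 °C; absorbance at 540 nm read at 24 and 48 h. MIC is 80% growth inhibition versus control; run twice in duplicate.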

Candida albicans [2] = experiment: Antifungal activity against Candida albicans ATCC 44859 after 24 hrs by microdilution method; details: for MIC80: ATCC 44859, 24 h; how it was run: as §1
Aspergillus fumigatus [3] = experiment: Antifungal activity against Aspergillus fumigatus 231 after 48 hrs by microdilution method; details: for MIC80: Aspergillus fumigatus, 231, 48 h
How it was run: (§2)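 Filamentous strains held on Sabouraud dextrose agar. NCCLS M27-A broth microdilution in RPMI 1640 with L-glutamine and 0.165 M MOPS, pH 7.0. DMSO diluent ≤2% final; twofold dilutions 500–0.48. Inoculum 5 × 10³ ± 0.2 cfu mL⁻¹ final.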

Candida albicans [4] = experiment: Antifungal activity against Candida albicans ATCC 90028 after 48 hrs by microdilution method; details: for MIC80: ATCC 90028, 48 h; how it was run: as §1
Nakaseomyces glabratus [5] = experiment: Antifungal activity against Candida glabrata 20/I after 24 hrs by microdilution method; how it was run: as §1
Candida tropicalis [6] = experiment: Antifungal activity against Candida tropicalis 156 after 24 hrs by microdilution method; details: for MIC80: Candida tropicalis, 156, 24 h; how it was run: as §1
Candida parapsilosis [7] = experiment: Antifungal activity against Candida parapsilosis ATCC 22019 after 48 hrs by microdilution method; details: for MIC80: Lodderomyces parapsilosis, ATCC 22019, 48 h; how it was run: as §1
[8] = test system: Trichophyton mentagrophytes; experiment: Antifungal activity against Trichophyton mentagrophytes 445 after 72 hrs by microdilution method; details: for MIC80: Trichophyton mentagrophytes, 445, 72 h
How it was run: (§3)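 Dermatophyte held on Sabouraud dextrose agar. M27-A microdilution in MOPS-buffered (0.165 M, pH 7.0) RPMI 1640 with L-glutamine. DMSO ≤2% final; twofold dilutions 500–0.48. Inoculum 5 × 10³ ± 0.2 cfu mL⁻¹ final. Incubated at 35 °C; MIC read visually at 72 and 120 h as 80% inhibition of control growth; determined twice in duplicate.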

Pichia kudriavzevii [9] = experiment: Antifungal activity against Candida krusei E28 after 24 hrs by microdilution method; details: for MIC80: E28, 24 h; how it was run: as §1
Candida parapsilosis [10] = experiment: Antifungal activity against Candida parapsilosis ATCC 22019 after 24 hrs by microdilution method; details: for MIC80: Lodderomyces parapsilosis, ATCC 22019, 24 h; how it was run: as §1
Nakaseomyces glabratus [11] = experiment: Antifungal activity against Candida glabrata 20/I after 48 hrs by microdilution method; how it was run: as §1
Aspergillus fumigatus [12] = experiment: Antifungal activity against Aspergillus fumigatus 231 after 24 hrs by microdilution method; details: for MIC80: Aspergillus fumigatus, 231, 24 h; how it was run: as §2
Trichosporon beigelii [13] = experiment: Antifungal activity against Trichosporon beigelii 1188 after 48 hrs by microdilution method; details: for MIC80: Trichosporon beigelii, 1188, 48 h; how it was run: as §1
Trichosporon beigelii [14] = experiment: Antifungal activity against Trichosporon beigelii 1188 after 24 hrs by microdilution method; details: for MIC80: Trichosporon beigelii, 1188, 24 h; how it was run: as §1
Candida albicans [15] = experiment: Antifungal activity against Candida albicans ATCC 44859 after 48 hrs by microdilution method; details: for MIC80: ATCC 44859, 48 h; how it was run: as §1
Pichia kudriavzevii [16] = experiment: Antifungal activity against Candida krusei E28 after 48 hrs by microdilution method; details: for MIC80: E28, 48 h; how it was run: as §1
Pichia kudriavzevii [17] = experiment: Antifungal activity against Candida krusei ATCC 6258 after 24 hrs by microdilution method; details: for MIC80: ATCC 6258, 24 h; how it was run: as §1
Clavispora lusitaniae [18] = experiment: Antifungal activity against Candida lusitaniae 2446/I after 24 hrs by microdilution method; how it was run: as §1
Candida tropicalis [19] = experiment: Antifungal activity against Candida tropicalis 156 after 48 hrs by microdilution method; details: for MIC80: Candida tropicalis, 156, 48 h; how it was run: as §1
[20] = test system: Trichophyton mentagrophytes; experiment: Antifungal activity against Trichophyton mentagrophytes 445 after 120 hrs by microdilution method; how it was run: as §3
Lichtheimia corymbifera [21] = experiment: Antifungal activity against Absidia corymbifera 272 after 48 hrs by microdilution method; details: for MIC80: Lichtheimia corymbifera, 272, 48 h; how it was run: as §2
Lichtheimia corymbifera [22] = experiment: Antifungal activity against Absidia corymbifera 272 after 24 hrs by microdilution method; details: for MIC80: Lichtheimia corymbifera, 272, 24 h; how it was run: as §2
Pichia kudriavzevii [23] = experiment: Antifungal activity against Candida krusei ATCC 6258 after 48 hrs by microdilution method; details: for MIC80: ATCC 6258, 48 h; how it was run: as §1
Candida albicans [24] = experiment: Antifungal activity against Candida albicans ATCC 90028 after 24 hrs by microdilution method; details: for MIC80: ATCC 90028, 24 h; how it was run: as §1

Structure (SMILES): CC(=O)OCC/C=C1/C=C(c2ccc(Br)cc2)C(=O)O1
- MIC80 (Clavispora lusitaniae [1]): > 500 µM
- MIC80 (Candida albicans [2]): 15.6 µM (≈ 5.27 µg/mL)
- MIC80 (Aspergillus fumigatus [3]): > 500 µM
- MIC80 (Candida albicans [4]): > 500 µM
- MIC80 (Nakaseomyces glabratus [5]): 250 µM (≈ 84.3 µg/mL)
- MIC80 (Candida tropicalis [6]): > 500 µM
- MIC80 (Candida parapsilosis [7]): > 500 µM
- MIC80 [8]: 15.6 µM (≈ 5.27 µg/mL)
- MIC80 (Pichia kudriavzevii [9]): 500 µM (≈ 169 µg/mL)
- MIC80 (Candida parapsilosis [10]): 250 µM (≈ 84.3 µg/mL)
- MIC80 (Nakaseomyces glabratus [11]): > 500 µM
- MIC80 (Aspergillus fumigatus [12]): > 500 µM
- MIC80 (Trichosporon beigelii [13]): > 500 µM
- MIC80 (Trichosporon beigelii [14]): > 500 µM
- MIC80 (Candida albicans [15]): 500 µM (≈ 169 µg/mL)
- MIC80 (Pichia kudriavzevii [16]): > 500 µM
- MIC80 (Pichia kudriavzevii [17]): 500 µM (≈ 169 µg/mL)
- MIC80 (Clavispora lusitaniae [18]): > 500 µM
- MIC80 (Candida tropicalis [19]): > 500 µM
- MIC80 ([20]; Trichophyton mentagrophytes, 445, 120 h): 15.6 µM (≈ 5.27 µg/mL)
- MIC80 (Lichtheimia corymbifera [21]): 250 µM (≈ 84.3 µg/mL)
- MIC80 (Lichtheimia corymbifera [22]): 250 µM (≈ 84.3 µg/mL)
- MIC80 (Pichia kudriavzevii [23]): > 500 µM
- MIC80 (Candida albicans [24]): > 500 µM

Structure (SMILES): OC(Cn1cncn1)(Cn1cncn1)c1ccc(F)cc1F [FLUCONAZOLE]
- MIC80 (Clavispora lusitaniae [1]): 3.3 µM (≈ 1.01 µg/mL)
- MIC80 (Candida albicans [2]): 1 µM (≈ 0.306 µg/mL)
- MIC80 (Aspergillus fumigatus [3]): > 50 µM
- MIC80 (Candida albicans [4]): 3.3 µM (≈ 1.01 µg/mL)
- MIC80 (Nakaseomyces glabratus [5]): 22 µM (≈ 6.74 µg/mL)
- MIC80 (Candida tropicalis [6]): 3 µM (≈ 0.919 µg/mL)
- MIC80 (Candida parapsilosis [7]): 13 µM (≈ 3.98 µg/mL)
- MIC80 [8]: 17 µM (≈ 5.21 µg/mL)
- MIC80 (Pichia kudriavzevii [9]): > 50 µM
- MIC80 (Candida parapsilosis [10]): 6.5 µM (≈ 1.99 µg/mL)
- MIC80 (Nakaseomyces glabratus [11]): > 50 µM
- MIC80 (Aspergillus fumigatus [12]): > 50 µM
- MIC80 (Trichosporon beigelii [13]): 9 µM (≈ 2.76 µg/mL)
- MIC80 (Trichosporon beigelii [14]): 4 µM (≈ 1.23 µg/mL)
- MIC80 (Candida albicans [15]): 2 µM (≈ 0.613 µg/mL)
- MIC80 (Pichia kudriavzevii [16]): > 50 µM
- MIC80 (Pichia kudriavzevii [17]): > 50 µM
- MIC80 (Clavispora lusitaniae [18]): 3.3 µM (≈ 1.01 µg/mL)
- MIC80 (Candida tropicalis [19]): 5 µM (≈ 1.53 µg/mL)
- MIC80 (Lichtheimia corymbifera [21]): > 50 µM
- MIC80 (Lichtheimia corymbifera [22]): > 50 µM
- MIC80 (Pichia kudriavzevii [23]): > 50 µM
- MIC80 (Candida albicans [24]): 0.8 µM (≈ 0.245 µg/mL)

Structure (SMILES): O=C1CCC=C1c1ccc(Cl)c(Cl)c1
- Activity (Clavispora lusitaniae [1]): inactive
- Activity (Candida albicans [2]): inactive
- Activity (Aspergillus fumigatus [3]): inactive
- Activity (Candida albicans [4]): inactive
- Activity (Candida tropicalis [6]): inactive
- Activity (Candida parapsilosis [7]): inactive
- Activity [8]: inactive
- Activity (Pichia kudriavzevii [9]): inactive
- Activity (Candida parapsilosis [10]): inactive
- Activity (Aspergillus fumigatus [12]): inactive
- Activity (Trichosporon beigelii [13]): inactive
- Activity (Trichosporon beigelii [14]): inactive
- Activity (Candida albicans [15]): inactive
- Activity (Pichia kudriavzevii [16]): inactive
- Activity (Pichia kudriavzevii [17]): inactive
- Activity (Clavispora lusitaniae [18]): inactive
- Activity (Candida tropicalis [19]): inactive
- Activity [20]: inactive
- Activity (Lichtheimia corymbifera [21]): inactive
- Activity (Lichtheimia corymbifera [22]): inactive
- Activity (Pichia kudriavzevii [23]): inactive
- Activity (Candida albicans [24]): inactive
